Measured values reported in ChEMBL document CHEMBL4699489, “Optimized Opioid-Neurotensin Multitarget Peptides: From Design to Structure-Activity Relationship Studies” (J Med Chem, 2020).
Numbered stars: 1 amine (or outer) side, 2 acyl side, 3 side chain; on linkers, the order of the positions; unused ones are H or OH. Square brackets hold non-standard residues; d marks the D form. Peptide text beside a SMILES is read from it. X1 = O=C1[C@@H](N[*:1])Cc2ccccc2CN1CCC(=O)[*:2]; X2 = O=C([C@@H]1Cc2cc(O)ccc2CN1[*:1])[*:2]; Dmt = Cc1cc(O)cc(C)c1C[C@H](N)C(=O)O; mTyr = N[C@@H](Cc1cccc(O)c1)C(=O)O; Tle = CC(C)(C)[C@H](N)C(=O)O

Assays:
[1] = biological target: T1, Neurotensin receptor type 1 (Homo sapiens, UniProt P30989); experiment: Agonist activity at human NTS1 expressed in HEK293 cells co-expressing Galphaq/RlucII/GFP10-Ggamma1/Gbeta1 assessed as increase in Gq activation incubated for 10 mins in presence of coelenterazine 400A by BRET assay relative to NT (8-13); assay type: cell-based
T1 sequence (P30989 whole entry): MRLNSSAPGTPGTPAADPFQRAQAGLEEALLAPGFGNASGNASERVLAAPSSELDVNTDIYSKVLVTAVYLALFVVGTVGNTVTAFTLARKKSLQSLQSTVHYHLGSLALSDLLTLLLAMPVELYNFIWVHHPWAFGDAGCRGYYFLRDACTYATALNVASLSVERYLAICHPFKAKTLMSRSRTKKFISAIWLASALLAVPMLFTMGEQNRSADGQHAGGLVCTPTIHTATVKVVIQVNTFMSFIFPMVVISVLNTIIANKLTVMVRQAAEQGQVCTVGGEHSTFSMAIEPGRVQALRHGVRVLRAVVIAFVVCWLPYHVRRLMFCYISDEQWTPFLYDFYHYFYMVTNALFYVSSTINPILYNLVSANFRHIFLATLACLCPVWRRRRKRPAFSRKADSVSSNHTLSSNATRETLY

Mu-type opioid receptor [2] = biological target: T2, Mu-type opioid receptor (Homo sapiens, UniProt P35372); experiment: Agonist activity at human MOR expressed in human U2OS cells assessed as increase in beta arrestin2 recruitment incubated for 90 mins by pathhunter beta-arrestin assay relative to DAMGO; assay type: cell-based; settings: filed as partial agonist
T2 sequence (P35372 whole entry): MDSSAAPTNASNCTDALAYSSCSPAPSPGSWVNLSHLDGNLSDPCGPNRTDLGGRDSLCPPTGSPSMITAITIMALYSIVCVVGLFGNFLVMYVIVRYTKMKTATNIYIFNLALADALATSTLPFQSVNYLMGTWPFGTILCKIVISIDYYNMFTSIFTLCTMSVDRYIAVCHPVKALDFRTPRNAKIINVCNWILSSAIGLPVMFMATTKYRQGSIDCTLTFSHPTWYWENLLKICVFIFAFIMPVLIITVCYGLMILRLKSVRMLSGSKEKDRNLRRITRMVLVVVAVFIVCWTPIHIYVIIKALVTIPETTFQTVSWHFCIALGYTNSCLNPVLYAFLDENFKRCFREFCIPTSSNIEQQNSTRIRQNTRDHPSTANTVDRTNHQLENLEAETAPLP
In short: (§1)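 U2OS cells stably coexpressing hMOR and enzyme acceptor-tagged β-arrestin-2, seeded at 5000 cells/well and kept 24 h at 37 °C. Graded peptide concentrations in PBS added for 90 min at 37 °C, then detection mix for 60 min at room temperature. Chemiluminescence read-out. EC50 and Emax (relative to DAMGO) by nonlinear regression. Duplicate, three independent experiments.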

Mu-type opioid receptor [3] = biological target: T2, Mu-type opioid receptor; experiment: Displacement of [3H]-DAMGO from recombinant human mu opioid receptor expressed in CHO cell membrane incubated for 60 mins by liquid scintillation counting method; assay type: cell membranes
In short: (§2)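 Membranes from CHO-hMOR, -hDOR or -hKOR cells, homogenized and washed in 50 mM Tris-HCl pH 7.4. Membranes (15–20 μg) incubated with [3H]DAMGO (MOR), [3H]diprenorphine (DOR) or [3H]U69,593 (KOR) plus graded peptide, 60 min at 25 °C. Nonspecific binding with 1–10 μM of the unlabelled ligand. GF/C filtration, scintillation counting. Ki by Cheng–Prusoff. Duplicate, three independent experiments.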

[4] = biological target: T3, Kappa-type opioid receptor (Homo sapiens, UniProt P41145); experiment: Agonist activity at human KOR stably expressed in CHO cell membranes assessed as stimulation of [35S]-GTPgammaS binding incubated for 1 hr by liquid scintillation counting assay relative to U69593; assay type: functional; settings: time 60.0 min
T3 sequence (P41145 whole entry): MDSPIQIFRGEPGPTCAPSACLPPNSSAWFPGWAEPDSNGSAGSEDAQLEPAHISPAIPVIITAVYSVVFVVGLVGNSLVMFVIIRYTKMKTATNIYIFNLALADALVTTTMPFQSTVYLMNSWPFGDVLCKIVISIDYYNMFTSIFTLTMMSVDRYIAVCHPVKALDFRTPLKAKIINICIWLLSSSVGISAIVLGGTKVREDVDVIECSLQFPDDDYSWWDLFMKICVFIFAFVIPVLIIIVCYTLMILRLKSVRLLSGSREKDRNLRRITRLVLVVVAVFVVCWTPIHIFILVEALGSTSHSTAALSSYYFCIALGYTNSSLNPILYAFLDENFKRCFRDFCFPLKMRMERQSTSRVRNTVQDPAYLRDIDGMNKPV
In short: (§3)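 Membranes from CHO cells stably expressing hMOR, hDOR or hKOR, prepared in 20 mM HEPES, 10 mM MgCl2, 100 mM NaCl, pH 7.4. Membranes (5–10 μg) incubated with 0.05 nM [35S]GTPγS, 10 μM GDP and graded peptide concentrations, 60 min at 25 °C. Nonspecific binding with 10 μM GTPγS, basal without ligand. GF/B filtration, scintillation counting. EC50 and Emax by nonlinear regression; Emax relative to DAMGO, DPDPE or U69,593. Duplicate, three independent experiments.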

[5] = biological target: T4, Delta-type opioid receptor (Homo sapiens, UniProt P41143); experiment: Agonist activity at human DOR stably expressed in CHO cell membranes assessed as stimulation of [35S]-GTPgammaS binding incubated for 1 hr by liquid scintillation counting assay relative to DPDPE; assay type: functional; settings: filed as agonist, time 60.0 min; in short: as §3
T4 sequence (P41143 whole entry): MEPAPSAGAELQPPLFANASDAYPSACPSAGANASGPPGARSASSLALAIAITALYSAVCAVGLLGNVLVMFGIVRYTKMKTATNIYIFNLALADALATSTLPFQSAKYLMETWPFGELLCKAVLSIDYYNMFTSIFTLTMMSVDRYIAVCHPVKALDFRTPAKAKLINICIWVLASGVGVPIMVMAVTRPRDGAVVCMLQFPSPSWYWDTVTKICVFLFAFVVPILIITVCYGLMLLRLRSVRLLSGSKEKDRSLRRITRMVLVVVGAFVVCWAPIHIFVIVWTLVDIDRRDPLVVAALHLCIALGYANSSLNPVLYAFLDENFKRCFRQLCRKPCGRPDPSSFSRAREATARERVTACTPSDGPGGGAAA

[6] = biological target: T1, Neurotensin receptor type 1; experiment: Agonist activity at human NTS1 expressed in HEK293 cells co-expressing Galphaq/RlucII/GFP10-Ggamma1/Gbeta1 assessed as increase in Galphaq activation incubated for 10 mins in presence of coelenterazine 400A by BRET assay; assay type: cell-based
Mu-type opioid receptor [7] = biological target: T2, Mu-type opioid receptor; experiment: Agonist activity at human MOR expressed in CHO cell membranes assessed as stimulation of [35S]-GTPgammaS binding incubated for 1 hr by liquid scintillation counting assay relative to DAMGO; assay type: functional; settings: filed as agonist, time 60.0 min; in short: as §3
Mu-type opioid receptor [8] = biological target: T2, Mu-type opioid receptor; experiment: Potency index, ratio of PK20 Ki to test compound Ki for displacement of [3H]-DAMGO from recombinant human mu opioid receptor expressed in CHO cell membranes
[9] = biological target: T3, Kappa-type opioid receptor; experiment: Agonist activity at human KOR stably expressed in CHO cell membranes assessed as stimulation of [35S]-GTPgammaS binding incubated for 1 hr by liquid scintillation counting assay; assay type: functional; in short: as §3
[10] = biological target: T4, Delta-type opioid receptor; experiment: Agonist activity at human DOR stably expressed in CHO cell membranes assessed as stimulation of [35S]-GTPgammaS binding incubated for 1 hr by liquid scintillation counting assay; assay type: functional; in short: as §3
[11] = biological target: T3, Kappa-type opioid receptor; experiment: Displacement of [3H]-U69593 from recombinant human kappa opioid receptor expressed in CHO cell membrane incubated for 60 mins by liquid scintillation counting method; assay type: cell membranes; in short: as §2
[12] = biological target: Neurotensin receptor type 2 (Homo sapiens, UniProt O95665); experiment: Displacement of [125I]-neurotensin from human recombinant NTS2 stably expressed in human 1321N1 cell membranes incubated for 60 mins by gamma counter method
Chain of Neurotensin receptor type 2 (O95665 whole entry): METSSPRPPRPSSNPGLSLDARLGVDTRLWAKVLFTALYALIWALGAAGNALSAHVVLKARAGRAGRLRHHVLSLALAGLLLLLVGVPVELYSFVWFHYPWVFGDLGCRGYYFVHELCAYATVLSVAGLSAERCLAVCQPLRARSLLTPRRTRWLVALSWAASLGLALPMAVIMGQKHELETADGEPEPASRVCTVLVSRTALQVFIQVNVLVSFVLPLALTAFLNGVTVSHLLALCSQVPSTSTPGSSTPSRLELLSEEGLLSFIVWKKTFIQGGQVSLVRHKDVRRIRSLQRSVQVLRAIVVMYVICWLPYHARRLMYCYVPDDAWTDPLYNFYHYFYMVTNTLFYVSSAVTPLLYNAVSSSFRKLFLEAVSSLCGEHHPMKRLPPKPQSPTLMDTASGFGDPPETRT

[13] = biological target: T4, Delta-type opioid receptor; experiment: Displacement of [3H]-Diprenorphine from recombinant human delta opioid receptor expressed in CHO cell membrane incubated for 60 mins by liquid scintillation counting method; assay type: cell membranes; in short: as §2
[14] = biological target: T1, Neurotensin receptor type 1; experiment: Displacement of [125I]-neurotensin from human recombinant NTS1 stably expressed in CHO-K1 cell membranes incubated for 60 mins by gamma counter method
Mu-type opioid receptor [15] = biological target: T2, Mu-type opioid receptor; experiment: Agonist activity at human MOR expressed in human U2OS cells assessed as increase in beta arrestin2 recruitment incubated for 90 mins by pathhunter beta-arrestin assay; assay type: cell-based; in short: as §1
Mu-type opioid receptor [16] = biological target: T2, Mu-type opioid receptor; experiment: Agonist activity at human MOR stably expressed in CHO cell membranes assessed as stimulation of [35S]-GTPgammaS binding incubated for 1 hr by liquid scintillation counting assay; assay type: functional; in short: as §3

Compound	Emax [1]	Emax (Mu-type opioid receptor [2])	Ki (Mu-type opioid receptor [3])	Emax [4]	Emax [5]	EC50 [6]	Emax (Mu-type opioid receptor [7])	Ratio Ki (Mu-type opioid receptor [8])	EC50 [9]	EC50 [10]	Ki [11]	Ki [12]	Ki [13]	Ki [14]	EC50 (Mu-type opioid receptor [15])	EC50 (Mu-type opioid receptor [16])
CC(C)C[C@H](NC(=O)[C@@H](NC(=O)[C@H](Cc1ccc(O)cc1)NC(=O)[C@@H]1CCCN1C(=O)[C@H](CCCNC(=N)N)NC(=O)[C@@H](N)CCCNC(=N)N)C(C)(C)C)C(=O)O	97%	–	–	–	–	–	–	–	–	–	–	–	–	–	–	–
Cc1cc(O)cc(C)c1C[C@H](N)C(=O)N[C@H](CCCNC(=N)N)C(=O)N[C@H]1Cc2ccccc2CN(CCC(=O)N[C@@H](CCCCN)C(=O)N[C@@H](CCCCN)C(=O)N2CCC[C@H]2C(=O)N[C@@H](Cc2ccc(O)cc2)C(=O)N[C@H](C(=O)N[C@@H](CC(C)C)C(=O)O)C(C)(C)C)C1=O (H-[Dmt][dR][X1]KKPY[Tle]L-OH)	99%	67%	4.89 nM	31%	87%	0.26 nM	99%	2	1650 nM	1320 nM	201 nM	0.29 nM	213 nM	2.3 nM	2460 nM	64.6 nM
CC(C)C[C@H](NC(=O)[C@@H](NC(=O)[C@H](Cc1cccc(O)c1)NC(=O)[C@@H]1CCCN1C(=O)[C@H](CCCNC(=N)N)NC(=O)[C@@H](N)CCCNC(=N)N)C(C)(C)C)C(=O)O	–	–	–	–	–	–	–	–	–	–	–	24 nM	–	93 nM	–	–
Cc1cc(O)cc(C)c1C[C@H](NC(=O)[C@@H]1CCCN1C(=O)[C@H](CCCNC(=N)N)NC(=O)C[C@@H](N)CCCNC(=N)N)C(=O)N[C@H](C(=O)N[C@@H](CC(C)C)C(=O)O)C(C)(C)C	–	–	–	–	–	–	–	–	–	–	–	0.11 nM	–	2.3 nM	–	–
Cc1cc(O)cc(C)c1C[C@H](N)C(=O)N[C@H](CCCNC(=N)N)C(=O)N[C@H]1Cc2ccccc2CN(CCC(=O)N[C@@H](CCCNC(=N)N)C(=O)N[C@@H](CCCNC(=N)N)C(=O)N2CCC[C@H]2C(=O)N[C@@H](Cc2cccc(O)c2)C(=O)N[C@H](C(=O)N[C@@H](CC(C)C)C(=O)O)C(C)(C)C)C1=O (H-[Dmt][dR][X1]RRP[mTyr][Tle]L-OH)	95%	81%	1.73 nM	28%	110%	6.7 nM	95%	2	424 nM	177 nM	19.9 nM	0.33 nM	60.9 nM	12.4 nM	359 nM	6.49 nM
Cc1cc(O)cc(C)c1C[C@H](NC(=O)[C@@H]1CCCN1C(=O)[C@H](CCCNC(=N)N)NC(=O)[C@@H](N)CCCNC(=N)N)C(=O)N[C@H](C(=O)N[C@@H](CC(C)C)C(=O)O)C(C)(C)C	–	–	–	–	–	–	–	–	–	–	–	3 nM	–	13.4 nM	–	–
Cc1cc(O)cc(C)c1C[C@H](N)C(=O)N[C@H](CCCNC(=N)N)C(=O)N[C@H]1Cc2ccccc2CN(CCC(=O)N[C@@H](CCCCN)C(=O)N[C@@H](CCCCN)C(=O)N2CCC[C@H]2C(=O)N2Cc3ccc(O)cc3C[C@H]2C(=O)N[C@H](C(=O)N[C@@H](CC(C)C)C(=O)O)C(C)(C)C)C1=O (H-[Dmt][dR][X1]KKP[X2][Tle]L-OH)	–	66%	6.24 nM	20%	91%	–	94%	2	1560 nM	842 nM	150 nM	75 nM	209 nM	6830 nM	2160 nM	45.6 nM
CC(C)C[C@H](NC(=O)[C@@H](NC(=O)[C@@H]1Cc2cc(O)ccc2CN1C(=O)[C@@H]1CCCN1C(=O)[C@H](CCCNC(=N)N)NC(=O)[C@@H](N)CCCNC(=N)N)C(C)(C)C)C(=O)O (H-RRP[X2][Tle]L-OH)	–	–	–	–	–	–	–	–	–	–	–	132 nM	–	6680 nM	–	–
Cc1cc(O)cc(C)c1C[C@H](N)C(=O)N[C@H](CCCNC(=N)N)C(=O)N[C@H]1Cc2ccccc2CN(CCC(=O)N[C@@H](CCCCN)C(=O)N[C@@H](CCCCN)C(=O)N2CCC[C@H]2C(=O)N[C@@H](Cc2cccc(O)c2)C(=O)N[C@H](C(=O)N[C@@H](CC(C)C)C(=O)O)C(C)(C)C)C1=O (H-[Dmt][dR][X1]KKP[mTyr][Tle]L-OH)	90%	66%	3.99 nM	30%	90%	15 nM	87%	2	401 nM	452 nM	70.9 nM	0.5 nM	200 nM	59 nM	1270 nM	27.4 nM
Cc1cc(O)cc(C)c1C[C@H](NC(=O)[C@@H]1CCCN1C(=O)[C@H](CCCCN)NC(=O)[C@H](CCCCN)NC(=O)CCN1Cc2ccccc2C[C@H](NC(=O)[C@@H](CCCNC(=N)N)NC(=O)[C@@H](N)Cc2c(C)cc(O)cc2C)C1=O)C(=O)N[C@H](C(=O)N[C@@H](CC(C)C)C(=O)O)C(C)(C)C (H-[Dmt][dR][X1]KKP[Dmt][Tle]L-OH)	109%	62%	7.15 nM	22%	60%	3.9 nM	95%	2	1570 nM	898 nM	138 nM	0.16 nM	276 nM	13 nM	1960 nM	48.7 nM
Cc1cc(O)cc(C)c1C[C@H](N)C(=O)N[C@H](CCCNC(=N)N)C(=O)N[C@H]1Cc2ccccc2CN(CCC(=O)N[C@@H](CCCNC(=N)N)C(=O)N[C@@H](CCCNC(=N)N)C(=O)N2CCC[C@H]2C(=O)N[C@@H](Cc2ccc(O)cc2)C(=O)N[C@H](C(=O)N[C@@H](CC(C)C)C(=O)O)C(C)(C)C)C1=O (H-[Dmt][dR][X1]RRPY[Tle]L-OH)	111%	72%	1.32 nM	34%	106%	0.24 nM	94%	2	514 nM	301 nM	78.6 nM	0.09 nM	56.4 nM	0.43 nM	1330 nM	12.8 nM
